According to ChEMBL document CHEMBL4368943 (J Med Chem, 2019):
Active and inactive are the calls of the source. No cut-off for these calls is given here.

What was measured:
[1] = target: T1, von Hippel-Lindau disease tumor suppressor/Estrogen receptor/Cullin-2 (Homo sapiens, UniProt P03372+P40337+Q13617); test: Protac activity against VHL/cullin2/ERalpha in human MCF7 cells assessed as ERalpha degradation by measuring ER protein/GADPH ratio at 1 nM after 4 hrs by Western blot analysis relative to control; assay type: cell-based
Method in brief: (§1)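 MCF-7 cells (DMEM, 10% FBS, passages 3−8) exposed 4 h. Lysed in RIPA with protease inhibitors; equal protein on 10% SDS-PAGE, PVDF, anti-ERα blot. Membranes stripped and reprobed for GAPDH. ERα/GAPDH ratio normalized to DMSO = 100; DC50 from densitometry of the dose series.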

[2] = target: T1, von Hippel-Lindau disease tumor suppressor/Estrogen receptor/Cullin-2; test: Protac activity against VHL/cullin2/ERalpha in human MCF7 cells assessed as ERalpha degradation by measuring ER protein/GADPH ratio at 10 nM after 4 hrs by Western blot analysis relative to control; assay type: cell-based; method in brief: as §1
[3] = target: T1, von Hippel-Lindau disease tumor suppressor/Estrogen receptor/Cullin-2; test: Protac activity against VHL/cullin2/ERalpha in human MCF7 cells assessed as ERalpha degradation by measuring ER protein/GADPH ratio at 100 nM after 4 hrs by Western blot analysis relative to control; assay type: cell-based; method in brief: as §1
[4] = target: T1, von Hippel-Lindau disease tumor suppressor/Estrogen receptor/Cullin-2; test: Protac activity against VHL/cullin2/ERalpha in human MCF7 cells assessed as ERalpha degradation by measuring ER protein/GADPH ratio at 1000 nM after 4 hrs by Western blot analysis relative to control; assay type: cell-based; method in brief: as §1
MCF7 [5] = test: Inhibition of cell growth in human MCF7 cells after 4 days by wst-8-based colorimetric analysis; assay type: functional; settings: MCF7, 96 h
Method in brief: (§2)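 Cells seeded at 1500/well overnight, then exposed to graded compound doses for 4 days. Growth read by colorimetric WST-8 assay. GI50 from fitted curves. MCF-7 cells were kept in DMEM, 10% FBS, passages 3−8; human mammary epithelial cells were run the same way.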

MCF7 [6] = test: Inhibition of cell growth in human MCF7 cells after 4 days by wst-8-based colorimetric analysis relative to control; assay type: functional; method in brief: as §2
MCF7 [7] = test: Antiproliferative activity against human MCF7 cells at 10 to 300 nM after 5 days by crystal violet staining based assay; assay type: functional, cell-based
Method in brief: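 MCF-7 cells in DMEM with 10% FBS and penicillin/streptomycin, passages 3−8, exposed to compounds at 10, 100 and 300 nM for 5 days, then fixed and stained with crystal violet.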

[8] = Binding affinity to His-TEV-tagged VHL (54 to 213 residues) (unknown origin)/Elongin B (1 to 118 residues)/Elongin C (1 to 96 residues) expressed in Escherichia coli BL21(DE3) by FP assay; design: species or system Homo sapiens
Method in brief: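 Competitive FP. Tracer is a fluorescent VHL ligand (Kd 2.3 nM). VHL–ElonginB/C complex and tracer each at 5 nM final, preincubated. Compound in DMSO (5 µL into 95 µL) for 60 min at room temperature with shaking. Ex 485/em 530 nm. IC50 by nonlinear regression; Ki from probe KD and protein/probe concentrations. Duplicate, three independent experiments.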

[9] = target: T2, Protein cereblon/Estrogen receptor/Cullin-4A (Homo sapiens) (UniProt P03372+Q96SW2+Q13619); test: Protac activity against cereblon/cullin 4A/ERalpha in human MCF7 cells assessed as ERalpha degradation by measuring ER protein/GADPH ratio at 1 nM after 4 hrs by Western blot analysis relative to control; assay type: cell-based; method in brief: as §1
[10] = target: T2, Protein cereblon/Estrogen receptor/Cullin-4A (Homo sapiens); test: Protac activity against cereblon/cullin 4A/ERalpha in human MCF7 cells assessed as ERalpha degradation by measuring ER protein/GADPH ratio at 10 nM after 4 hrs by Western blot analysis relative to control; assay type: cell-based; method in brief: as §1
[11] = target: T2, Protein cereblon/Estrogen receptor/Cullin-4A (Homo sapiens); test: Protac activity against cereblon/cullin 4A/ERalpha in human MCF7 cells assessed as ERalpha degradation by measuring ER protein/GADPH ratio at 100 nM after 4 hrs by Western blot analysis relative to control; assay type: cell-based; method in brief: as §1
[12] = target: T2, Protein cereblon/Estrogen receptor/Cullin-4A (Homo sapiens); test: Protac activity against cereblon/cullin 4A/ERalpha in human MCF7 cells assessed as ERalpha degradation by measuring ER protein/GADPH ratio at 1000 nM after 4 hrs by Western blot analysis relative to control; assay type: cell-based; method in brief: as §1
[13] = target: T1, von Hippel-Lindau disease tumor suppressor/Estrogen receptor/Cullin-2; test: Protac activity against VHL/cullin2/ERalpha in human MCF7 cells assessed as ERalpha degradation by measuring reduction in ER protein level pre-treated with raloxifene for 2 hrs followed by compound exposure at 30 nM for 4 hrs by Western blot analysis; assay type: cell-based

T2 sequence (P03372 whole entry, looked up): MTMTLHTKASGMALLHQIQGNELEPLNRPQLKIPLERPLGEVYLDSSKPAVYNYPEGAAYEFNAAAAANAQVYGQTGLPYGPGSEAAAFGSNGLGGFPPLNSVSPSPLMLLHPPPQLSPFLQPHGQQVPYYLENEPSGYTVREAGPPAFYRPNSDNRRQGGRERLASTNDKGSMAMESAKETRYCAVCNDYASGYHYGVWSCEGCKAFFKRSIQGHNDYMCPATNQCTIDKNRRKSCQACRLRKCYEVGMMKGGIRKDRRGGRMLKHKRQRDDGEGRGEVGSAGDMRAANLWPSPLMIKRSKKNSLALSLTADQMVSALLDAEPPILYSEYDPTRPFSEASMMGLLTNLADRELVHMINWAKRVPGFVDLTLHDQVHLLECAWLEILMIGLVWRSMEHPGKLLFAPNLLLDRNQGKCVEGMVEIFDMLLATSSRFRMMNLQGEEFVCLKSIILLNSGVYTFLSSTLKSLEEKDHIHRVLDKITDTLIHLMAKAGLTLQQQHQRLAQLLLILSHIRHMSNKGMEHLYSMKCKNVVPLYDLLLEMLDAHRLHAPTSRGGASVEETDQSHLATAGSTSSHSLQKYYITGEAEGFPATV
T2 sequence (Q13619 whole entry, looked up): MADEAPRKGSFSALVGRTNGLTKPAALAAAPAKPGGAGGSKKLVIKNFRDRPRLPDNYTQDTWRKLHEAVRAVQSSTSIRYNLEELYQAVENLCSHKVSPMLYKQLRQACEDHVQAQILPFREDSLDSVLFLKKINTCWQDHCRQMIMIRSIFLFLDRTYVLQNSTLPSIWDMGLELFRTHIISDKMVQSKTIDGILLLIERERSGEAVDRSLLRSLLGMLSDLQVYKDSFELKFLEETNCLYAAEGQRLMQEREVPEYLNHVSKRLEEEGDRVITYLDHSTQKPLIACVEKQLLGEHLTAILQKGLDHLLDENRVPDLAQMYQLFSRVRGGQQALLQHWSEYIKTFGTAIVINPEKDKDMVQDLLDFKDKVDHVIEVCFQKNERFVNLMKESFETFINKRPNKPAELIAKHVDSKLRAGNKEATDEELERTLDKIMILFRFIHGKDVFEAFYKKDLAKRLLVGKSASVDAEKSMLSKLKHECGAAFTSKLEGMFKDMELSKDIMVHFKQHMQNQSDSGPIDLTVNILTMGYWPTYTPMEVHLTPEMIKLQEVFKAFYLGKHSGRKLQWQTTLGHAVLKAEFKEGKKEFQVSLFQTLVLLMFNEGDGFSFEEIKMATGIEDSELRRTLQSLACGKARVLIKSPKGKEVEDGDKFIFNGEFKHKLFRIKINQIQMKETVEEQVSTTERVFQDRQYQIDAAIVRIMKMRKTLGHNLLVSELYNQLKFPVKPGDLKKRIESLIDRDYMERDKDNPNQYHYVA
T2 sequence (Q96SW2 whole entry, looked up): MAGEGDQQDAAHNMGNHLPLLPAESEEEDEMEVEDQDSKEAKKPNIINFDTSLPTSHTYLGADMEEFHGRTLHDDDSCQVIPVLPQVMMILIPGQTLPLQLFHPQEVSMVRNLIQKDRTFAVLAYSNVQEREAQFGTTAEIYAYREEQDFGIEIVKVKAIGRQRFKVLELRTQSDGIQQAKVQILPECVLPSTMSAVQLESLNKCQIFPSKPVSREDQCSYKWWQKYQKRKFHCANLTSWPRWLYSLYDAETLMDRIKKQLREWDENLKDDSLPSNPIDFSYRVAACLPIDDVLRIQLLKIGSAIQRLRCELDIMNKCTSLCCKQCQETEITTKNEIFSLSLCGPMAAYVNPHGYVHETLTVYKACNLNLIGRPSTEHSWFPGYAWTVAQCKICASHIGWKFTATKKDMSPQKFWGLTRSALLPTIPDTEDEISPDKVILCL
T1 sequence (P03372 whole entry, looked up): as the sequence (P03372 whole entry, looked up) above
T1 sequence (P40337 whole entry, looked up): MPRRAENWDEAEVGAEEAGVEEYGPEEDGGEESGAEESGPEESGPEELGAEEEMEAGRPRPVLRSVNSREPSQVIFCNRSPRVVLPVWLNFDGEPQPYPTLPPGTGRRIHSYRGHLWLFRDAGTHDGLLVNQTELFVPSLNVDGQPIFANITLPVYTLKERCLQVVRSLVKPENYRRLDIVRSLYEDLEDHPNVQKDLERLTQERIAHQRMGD
T1 sequence (Q13617 whole entry, looked up): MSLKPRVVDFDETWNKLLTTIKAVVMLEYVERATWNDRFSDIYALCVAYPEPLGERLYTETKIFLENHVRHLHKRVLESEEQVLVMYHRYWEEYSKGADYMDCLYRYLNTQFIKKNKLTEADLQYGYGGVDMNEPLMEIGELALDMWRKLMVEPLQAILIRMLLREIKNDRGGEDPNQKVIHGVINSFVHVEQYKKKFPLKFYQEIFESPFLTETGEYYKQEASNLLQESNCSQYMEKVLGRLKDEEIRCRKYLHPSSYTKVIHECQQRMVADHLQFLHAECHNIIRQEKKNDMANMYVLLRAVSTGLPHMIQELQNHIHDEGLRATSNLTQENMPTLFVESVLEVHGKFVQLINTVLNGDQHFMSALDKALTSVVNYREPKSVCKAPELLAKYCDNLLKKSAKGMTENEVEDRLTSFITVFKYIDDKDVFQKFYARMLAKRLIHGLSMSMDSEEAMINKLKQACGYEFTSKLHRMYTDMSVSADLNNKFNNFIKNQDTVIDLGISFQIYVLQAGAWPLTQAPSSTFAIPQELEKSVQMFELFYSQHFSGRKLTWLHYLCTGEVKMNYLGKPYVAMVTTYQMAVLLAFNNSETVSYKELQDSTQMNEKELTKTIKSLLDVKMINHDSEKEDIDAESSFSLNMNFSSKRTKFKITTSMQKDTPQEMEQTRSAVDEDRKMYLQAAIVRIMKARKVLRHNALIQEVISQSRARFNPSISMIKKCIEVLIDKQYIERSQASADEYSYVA

CCN(CCOCCOCCOCCC(=O)N[C@H](C(=O)N1C[C@H](O)C[C@H]1C(=O)N[C@@H](C)c1ccc(-c2scnc2C)cc1)C(C)(C)C)CCOc1ccc(C(=O)c2c(-c3ccc(O)cc3)sc3cc(O)ccc23)cc1
Ratio [1]: 101 | Ratio [2]: 0.6 | Ratio [3]: 0.4 | Ratio [4]: 67

C[C@]12CC[C@@H]3c4ccc(O)cc4C[C@@H](CCCCCCCCC[S+]([O-])CCCC(F)(F)C(F)(F)F)[C@H]3[C@@H]1CC[C@@H]2O (stereo partly drawn) [FULVESTRANT]
GI50 (MCF7 [5]): 0.17 nM | Imax (MCF7 [6]): 43.8% | Activity (MCF7 [7]): Active

CC(=O)N[C@H](C(=O)N1C[C@H](O)C[C@H]1C(=O)N[C@@H](C)c1ccc(C(C)C)cc1)C(C)(C)C
IC50 [8]: 41000 nM

CCN(CCCCCCCC(=O)N[C@H](C(=O)N1C[C@H](O)C[C@H]1C(=O)N[C@@H](C)c1ccc(-c2scnc2C)cc1)C(C)(C)C)CCOc1ccc(C(=O)c2c(-c3ccc(O)cc3)sc3cc(O)ccc23)cc1
Ratio [1]: 21 | Ratio [2]: 0.4 | Ratio [3]: 0.3 | Ratio [4]: 64

CCN(CCOCCOCCOCC#Cc1cccc2c1CN(C1CCC(=O)NC1=O)C2=O)CCOc1ccc(C(=O)c2c(-c3ccc(O)cc3)sc3cc(O)ccc23)cc1 (stereo not drawn)
Ratio [9]: 124 | Ratio [10]: 149 | Ratio [11]: 146 | Ratio [12]: 165

C#Cc1ccc([C@H](C)NC(=O)[C@@H]2C[C@@H](O)CN2C(=O)[C@@H](NC(C)=O)C(C)(C)C)cc1
IC50 [8]: 879 nM

CC(C)C[C@H](NC(=O)[C@H](CCc1ccccc1)NC(=O)CN1CCOCC1)C(=O)N[C@@H](Cc1ccccc1)C(=O)N[C@@H](CC(C)C)C(=O)[C@@]1(C)CO1
Activity [13]: inactive
